In ChEMBL document CHEMBL1147254, “New bioactive polyphenols from Theobroma grandiflorum ("cupuaçu")” (J Nat Prod, 2003):

Key:
[1] = tested on: Radical scavenging activity; test: Antioxidant activity assessed as DPPH radical scavenging activity after 30 mins; assay type: functional
Summary of the method: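 Test samples in DMSO were mixed with a 300 µM ethanolic DPPH solution and incubated at 37 °C.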

HCT-116 = test: Cytotoxicity against human HCT116 cells after 72 hrs by MTT assay; assay type: functional, cell-based; conditions: HCT-116, 72 h
Summary of the method: (§1)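 About 30 000 cells per well were seeded in 96-well plates, and the medium was replaced once cultures reached 40% confluence.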

SW480 = test: Cytotoxicity against human SW480 cells after 72 hrs by MTT assay; assay type: functional, cell-based; conditions: SW480, 72 h; summary of the method: as §1

| IC50 [1] | SMILES | IC50 (HCT-116) | IC50 (SW480) |
| --- | --- | --- | --- |
| 49 µM | Oc1cc(O)c2c(c1)O[C@H](c1ccc(O)c(O)c1)[C@H](O)C2 [(-)-EPICATECHIN] | – | – |
| 120 µM | O=C(O)[C@H]1O[C@@H](Oc2c(O)cc(O)c3c(=O)cc(-c4ccc(O)c(O)c4)oc23)[C@H](O)[C@@H](OS(=O)(=O)O)[C@@H]1O [THEOGRANDIN II] | 143 µM | 125 µM |
| 49 µM | Oc1cc(O)c2c(c1)O[C@H](c1ccc(O)c(O)c1)[C@@H](O)C2 [CIANIDANOL] | – | – |
| 89.7 µM | O=c1c(O)c(-c2ccc(O)cc2)oc2cc(O)cc(O)c12 [KAEMPFEROL] | – | – |
| 58.2 µM | O=C(O)[C@H]1O[C@@H](Oc2c(O)cc(O)c3c(=O)cc(-c4ccc(O)c(O)c4)oc23)[C@H](O)[C@@H](O)[C@@H]1O | – | – |
| 41.6 µM | COC(=O)[C@H]1O[C@@H](Oc2c(-c3ccc(O)c(O)c3)oc3cc(O)cc(O)c3c2=O)[C@H](O)[C@@H](O)[C@@H]1O | – | – |
| 68.1 µM | O=C(O)[C@H]1O[C@@H](Oc2c(O)cc(O)c3c(=O)cc(-c4ccc(O)cc4)oc23)[C@H](O)[C@@H](O)[C@@H]1O | – | – |
| 44.4 µM | O=C(O)[C@H]1O[C@@H](Oc2c(-c3ccc(O)c(O)c3)oc3cc(O)cc(O)c3c2=O)[C@H](O)[C@@H](O)[C@@H]1O [QUERCETIN GLUCURONIDE] | – | – |
| 341 µM | O=C(O)[C@H]1O[C@@H](Oc2c(O)cc(O)c3c(=O)cc(-c4ccc(O)cc4)oc23)[C@H](O)[C@@H](OS(=O)(=O)O)[C@@H]1O [THEOGRANDIN I] | 205 µM | 164 µM |
| 69.2 µM | COC(=O)[C@H]1O[C@@H](Oc2c(O)cc(O)c3c(=O)cc(-c4ccc(O)cc4)oc23)[C@H](O)[C@@H](O)[C@@H]1O | – | – |

| SMILES | IC50 [1] | IC50 (HCT-116) | IC50 (SW480) |
| --- | --- | --- | --- |
| O=c1c(O)c(-c2ccc(O)c(O)c2)oc2cc(O)cc(O)c12 [QUERCETIN] | 39.7 µM | – | – |
